Experiment: Toxicity liver stage against HepG2, at 10uM
Format: cell-based
Parameters: test concentration 10 uM, cell line HepG2-A16-CD81EGFP
Conditions: human, HepG2-A16-CD81EGFP cells; read-out: INHIBITION
In short: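 Uninfected HepG2-A16-CD81EGFP cells, 3 × 10^3 per well, 1536-well, plated on prespotted compound at 10 μM final, parasite-free screening media added to match infected plates; puromycin 10 μM positive, DMSO 0.5% negative; run in parallel with 48 h PbLuc assay at 37 °C, 5% CO2; viability by CellTiter-Glo luminescence, normalized to controls.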

Row | Structure (SMILES) | cytotoxicity at 10 µM [%]
1 | Cc1cc(NCCN)nc2ccccc12 | 2.09
2 | CC(N)Cc1ccccc1Sc1ccc(O)cc1 (configuration not stated) | 3.76
3 | Cc1ccc(Oc2ncccc2C(=O)N(C)CCCN(C)C)c(C)c1 | -1.16
4 | O=S(=O)(CC1CCCN1S(=O)(=O)c1cccnc1)c1ccccc1 (configuration not stated) | -4.31
5 | O=C(Cn1ccc2cc(Br)ccc21)NCc1ccc(C(=O)O)cc1 | 9.6
6 | CN1N=C(C(=O)N2CCCCC2)S(=O)(=O)c2ccccc21 | -183
7 | COc1cccc(C2CC(=O)Nc3nc(N4CCOCC4)sc32)c1OC (configuration not stated) | -3.26
8 | COc1cccc(CN2CCCC3(CCN(C(=O)[C@H]4CCCO4)C3)C2)c1 (some centres not stated) | 5.01
9 | O=C(Cc1ccccc1)N1CCC2(CC(=O)N(c3ccsc3)C2)C1 (configuration not stated) | -10.2
10 | CCn1ncc2c1C(COCC1CC1)CN(C(=O)c1cccs1)C2 (configuration not stated) | -7.64
11 | CCC(C)NC(=O)N1CCCn2cnc(CO)c2C1 (configuration not stated) | -9.35
12 | O=C(COCC(=O)N(c1ccccc1)c1ccccc1)N1CCOCC1 | 1.64
13 | CC(=O)Nc1ncc(S(=O)(=O)Nc2cccc(O)c2)s1 | 8.49
14 | Cc1ccc(C(=O)NCc2ccnc(C3CCCOC3)n2)s1 (configuration not stated) | 5.29
15 | Cc1noc(C)c1-c1cc(CCC2CN(C(=O)C(C)C)CCO2)ncn1 (configuration not stated) | 4.16
16 | O=C(O)c1ccc(CN2CCC(c3ccnc4ccnn34)CC2)cc1 | -29.9
17 | Cc1cnc(N)c(C(=O)C2CCN(C(=O)C3CCC3)CC2)c1 | -23.1
18 | COCCN(C)C(C)Cc1ccccc1OC (configuration not stated) | -5.34
19 | Cc1c(C(=O)O)nnn1-c1cccc2cccnc12 | 5.31
20 | Cc1sc(C(=O)N(C)S(C)(=O)=O)cc1-c1ccc(F)cc1 | 0.269
21 | Cc1c(NC(=O)N(C)CCn2cnnc2)cccc1OC1CCCC1 | -0.509

Row | Structure (SMILES) | cytotoxicity at 10 µM [%]
22 | CN(Cc1c(Cl)ccc2cccnc12)CC(C)(CO)CO | 7.6
23 | COc1ccc(CN2CCN(S(=O)(=O)c3cc(C(=O)O)cs3)CC2)cc1 | 2.03
24 | Cc1csc(CCNC(=O)N2CCC(NC(=O)OC(C)(C)C)CC2)n1 | 1.23
25 | CN1CC(C(=O)NCCc2ccn(-c3ccc(F)cc3)n2)CC1=O (configuration not stated) | 3.38
26 | O=C(N1CCC(Oc2ccncc2)C1)C1(c2ccccc2F)CC1 (configuration not stated) | -10.4
27 | c1ccn2cc(CN3CCCC(c4ccn[nH]4)C3)nc2c1 (configuration not stated) | 6.76
28 | N#CCCN(CC1CC1)Cn1cc(Cl)cn1 | 4.03
29 | CC(CN1CCOCC1)N(Cc1ccccc1)Cc1ccncc1 (configuration not stated) | 5.5
30 | Cc1nnc2n1CCN(C(C)c1nnc(-c3cccs3)o1)C2 (configuration not stated) | -11.2
31 | Cc1cc(CNC(=O)NC(C)(CO)C2CC2)c(C)s1 (configuration not stated) | 3.46
32 | COCCOCC(=O)NCCCOC1CCCc2ccccc21 (configuration not stated) | 4.15
33 | CC(C)CCC(=O)Nc1ncn(CC(=O)N2CCCCCC2)n1 | 1.17
34 | Cc1nnc(NC(=O)NC2CCOc3ccccc32)s1 (configuration not stated) | -13.4
35 | COCCNC(=O)[C@@H]1CCO[C@@H]2CCN(c3ccc(C)nn3)C[C@@H]21 | -73.2
36 | CCOCC1CN(C(=O)c2cscn2)Cc2nnn(CC3CC3)c21 (configuration not stated) | 1.9
37 | CNc1nc(C)c(C(=O)N2CCCCC2CCN2CCOCC2)s1 (configuration not stated) | -2.06
38 | N#Cc1cc2n(n1)CCN(C(=O)CCc1c[nH]c3ccccc13)C2 | -9.64
39 | Cc1cnc(C)c(N2CCC(Cc3ccccc3Cl)(C(=O)O)CC2)n1 | 3.4
40 | Cn1cc(C(=O)N2CC[C@@]3(O)CCN(C4CCCCC4)C[C@H]3C2)cn1 | -131
41 | CCCc1nc(C(=O)N2CCN(C(=O)c3ccc(OC)cc3)CC2)cs1 | -3.07
42 | CCC[C@H]1CN(CCS(C)(=O)=O)C[C@@H]1NC(=O)Cn1cc(C)cn1 | 2.72

Row | Structure (SMILES) | cytotoxicity at 10 µM [%]
43 | CC(=O)N1C[C@H](NS(=O)(=O)N2CCCC2)[C@@H](c2ccc(C)o2)C1 | -1.91
44 | c1cn(Cc2ccc(N3CCCN(C4CCCC4)CC3)nc2)cn1 | 12
45 | Cc1cc(C(N)=O)c(N2C[C@@H](C)[C@@](C)(O)C2)nc1C | -9.14
46 | COc1cccc2ccc(N3CCC(O)(C(=O)O)CC3)nc12 | 3.13
47 | CCCn1c(C)c(CC(=O)N(C)CCOC)c2c1CC(C)(C)CC2=O | -16.6
48 | COCCCn1c(CN2CCCC(O)C2)cnc1S(=O)(=O)C1CCCC1 (configuration not stated) | -13.5
49 | CC(=O)N1CCCC1c1csc(Nc2cnccn2)n1 (configuration not stated) | 2.09
50 | CCc1cnc(CN2CCC(N(C)Cc3noc(C)n3)C2)o1 (configuration not stated) | 4.92
51 | Cc1csc(C2CCCCN2C(=O)c2cc(C3CC3)[nH]n2)n1 (configuration not stated) | -11.6
52 | Cc1cnn(C2CCCN(C(=O)c3ccc(OCC4CC4)nc3)C2)c1 (configuration not stated) | -4.04
53 | CN(C(=O)NCCN1CCOCC1)C1CCN(c2ccccc2)C1=O (configuration not stated) | -11.6
54 | CC(C)c1nn(C)c(N(C)C)c1CNCc1ccc(N(C)C)nc1 | -8.42
55 | CCc1nc(CN2CCCC(NCc3cccc(C(N)=O)c3)C2)no1 (configuration not stated) | 1.56
56 | CCc1noc(C(C)N2CCN(CC(C)C)CC2)n1 (configuration not stated) | -4.05
57 | Cc1cnn(CC2CCCN2CCCS(C)(=O)=O)c1 (configuration not stated) | -8.18
58 | CCOc1ccccc1C(=O)NC(CC(=O)O)c1cccs1 (configuration not stated) | -11.4
59 | Cn1ccnc1CN1CCCN(C(=O)COCC2CC2)CC1 | -11.8
60 | Cc1nnc2n1CCN(CCOc1ccc(C(C)(C)C)cc1)C2 | -17.1
61 | CN(C)c1cccc(C(=O)N2CCC(c3n[nH]c(C4CC4)n3)CC2)c1 | -11.2
62 | CN1CCOC(CNCc2csc(C3CCCCC3)n2)C1 (configuration not stated) | -8.57
63 | Cn1ccc(C(=O)NCc2ccccc2CN2CCCC2)cc1=O | -17.1

Row | Structure (SMILES) | cytotoxicity at 10 µM [%]
64 | CN(CC(=O)N1CCCCC1c1nccs1)C1CC1 (configuration not stated) | 10.2
65 | Cc1cc(C)n(CC2CCCN2C(=O)c2cnc3n[nH]c(C)c3c2)n1 (configuration not stated) | -2.61
66 | CCc1nc(CN2CCCN(C(=O)COC(C)C)CC2)cs1 | -15
67 | O=C(c1cccn1Cc1cccs1)N1CCCC1Cn1cccn1 (configuration not stated) | -7.52
68 | Cc1cnn(CC2CCCN2CCCc2nc3ccccc3o2)c1 (configuration not stated) | -6.19
69 | CCCc1n[nH]c(C2CN(CCCOc3ccccc3)CCO2)n1 (configuration not stated) | -0.409
70 | O=C(NCCN1CCCCCC1=O)c1ccn(-c2ccc(F)cc2)n1 | -8.62
71 | Cc1nc(C)c(C(=O)NCCNc2ncccc2C#N)s1 | -1.5
72 | CN(C)[C@@H]1CN(Cc2ccccn2)C[C@H]1c1cn(C)c2ccccc12 | -0.73
73 | CN(C)CCn1c2c(ccc1=O)CCN(C(=O)c1cccs1)CC2 | 0.0915
74 | CCCN(CC(=O)N1CCNCC1)C(=O)c1cccc(Cl)c1 | 10.7
75 | COCC1CC2(CCN(C(=O)c3ccccc3C)CC2)CN1C(C)C (configuration not stated) | 7.77
76 | c1nc2c(c(C3CC3)n1)CCN(CC1CCOC1)CC2 (configuration not stated) | 1.26
77 | COc1ccc(CN2CCC3(CC2)CCN(CC(C)C)C3=O)cc1 | 3.17
78 | Cc1cnc(C(=O)N2C[C@@H]3CN(CC4CCCC4)CCO[C@@H]3C2)cn1 | -2.76
79 | CN(C)CCNC(=O)c1ccn(-c2ccc3ccccn23)n1 | -0.0395
80 | COCCN1CCC2(CC1)C(=O)Nc1ccc(C(=O)NC(C)C)cc12 | 2.02
81 | CC=C(C)C(=O)NS(=O)(=O)c1ccc(C(F)(F)F)cc1 | 3.12
82 | CS(=O)(=O)N1C[C@H]2CC[C@@H](C1)N(Cc1cscn1)C2=O | -9.35
